The source made the active and inactive calls. The calls are words filed in the database; no cut-off is given here.
Columns and labels:
SW480 [1] = experiment: Cytotoxicity against human SW480 cells assessed as cell viability after 24 hrs by MTT assay; assay type: functional, cell-based
In short: (§1)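 Cells seeded at 5000/well in 96-well plates, adhered overnight, then exposed to compound for 24 or 48 h (0−20 μM for SW480/SW620; 0−30 μM for HCT116 p53+/+ and p53−/−). MTT (5 mg/mL) added for 3.5 h, formazan dissolved in DMSO, OD read at 570 nm with 655 nm reference. Means ± SE from three independent experiments; IC50 derived from viability curves.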

SW480 [2] = experiment: Cytotoxicity against human SW480 cells assessed as cell viability after 48 hrs by MTT assay; assay type: functional, cell-based; in short: as §1
SW-620 [3] = experiment: Cytotoxicity against human SW620 cells assessed as cell viability after 24 hrs by MTT assay; assay type: functional, cell-based; in short: as §1
SW-620 [4] = experiment: Cytotoxicity against human SW620 cells assessed as cell viability after 48 hrs by MTT assay; assay type: functional, cell-based; in short: as §1
SW-620 [5] = experiment: Inhibition of proto-oncogene protein Wnt/beta-catenin in human SW620 cells assessed as downregulation of TCF/LEF promoter transcriptional activity after 24 hrs by TOPFlash luciferase reporter gene assay; assay type: cell-based
In short: (§2)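 3 × 10^4 cells/well transfected with TOPFlash or FOPFlash plus Renilla plasmids (200 ng) by lipofectin in serum- and antibiotic-free DMEM. After 6 h, compound added in complete DMEM for 24 h (SW620 1−3 μM; HCT116 lines 5 and 10 μM), DMSO control. Dual luciferase read by photon counting, firefly normalized to Renilla; means ± SE, three independent experiments, Student t-test.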

SW-620 [6] = experiment: Inhibition of proto-oncogene protein Wnt/beta-catenin in human SW620 cells assessed as downregulation of mutant TCF/LEF promoter transcriptional activity at 1 to 3 uM after 24 hrs by FOPFlash luciferase reporter gene assay; assay type: cell-based; in short: as §2
SW480 [7] = experiment: Inhibition of proto-oncogene protein Wnt/beta-catenin in human SW480 cells assessed as downregulation of TCF/LEF promoter transcriptional activity after 24 hrs by TOPFlash luciferase reporter gene assay; assay type: cell-based
SW480 [8] = experiment: Inhibition of proto-oncogene protein Wnt/beta-catenin in human SW480 cells assessed as downregulation of mutant TCF/LEF promoter transcriptional activity at 1 to 3 uM after 24 hrs by FOPFlash luciferase reporter gene assay; assay type: cell-based
SW-620 [9] = experiment: Inhibition of proto-oncogene protein Wnt in human SW620 cells assessed as downregulation of beta-catenin protein expression at 6 uM after 24 hrs by Western blot analysis; assay type: cell-based
In short: (§3)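 10^6 cells/well in six-well plates treated 24 h with compound (6 μM SW620; 10 μM HCT116 lines) or DMSO control. Lysed 1 h on ice in Tris/NaCl/Triton/deoxycholate buffer with phosphatase and protease inhibitors; 50−75 μg protein on 8−10% SDS-PAGE, PVDF, primary antibodies 1:1000 overnight 4 °C, HRP secondaries 1:10 000, chemiluminescence; β-actin loading control; three independent experiments.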

SW-620 [10] = experiment: Inhibition of proto-oncogene protein Wnt in human SW620 cells assessed as downregulation of p300 protein expression at 6 uM after 24 hrs by Western blot analysis; assay type: cell-based; in short: as §3
SW-620 [11] = experiment: Inhibition of proto-oncogene protein Wnt in human SW620 cells assessed as downregulation of TCF7L2 protein expression at 6 uM after 24 hrs by Western blot analysis; assay type: cell-based; in short: as §3
SW-620 [12] = experiment: Inhibition of proto-oncogene protein Wnt in human SW620 cells assessed as downregulation of Bcl9l protein expression at 6 uM after 24 hrs by Western blot analysis; assay type: cell-based; in short: as §3
SW480 [13] = experiment: Inhibition of proto-oncogene protein Wnt in human SW480 cells assessed as downregulation of beta-catenin protein expression at 6 to 10 uM after 24 hrs by Western blot analysis; assay type: cell-based
SW480 [14] = experiment: Inhibition of proto-oncogene protein Wnt in human SW480 cells assessed as downregulation of p300 protein expression at 6 to 10 uM after 24 hrs by Western blot analysis; assay type: cell-based
SW480 [15] = experiment: Inhibition of proto-oncogene protein Wnt in human SW480 cells assessed as downregulation of TCF7L2 protein expression at 6 to 10 uM after 24 hrs by Western blot analysis; assay type: cell-based
SW480 [16] = experiment: Inhibition of proto-oncogene protein Wnt in human SW480 cells assessed as downregulation of Bcl9l protein expression at 6 to 10 uM after 24 hrs by Western blot analysis; assay type: cell-based
SW-620 [17] = experiment: Inhibition of proto-oncogene protein Wnt/beta-catenin in human SW620 cells assessed as downregulation of c-Myc protein expression at 6 uM after 24 hrs by Western blot analysis relative to control; assay type: cell-based; in short: as §3
SW-620 [18] = experiment: Inhibition of proto-oncogene protein Wnt/beta-catenin in human SW620 cells assessed as downregulation of cyclin D1 protein expression at 6 uM after 24 hrs by Western blot analysis relative to control; assay type: cell-based; in short: as §3
SW-620 [19] = experiment: Inhibition of proto-oncogene protein Wnt/beta-catenin in human SW620 cells assessed as downregulation of vimentin protein expression at 6 uM after 24 hrs by Western blot analysis relative to control; assay type: cell-based; in short: as §3
HCT-116 [20] = experiment: Cytotoxicity against human HCT116 cells expressing p53 assessed as cell viability after 24 hrs by MTT assay; assay type: functional, cell-based; conditions: HCT-116, 24 h; in short: as §1
HCT-116 [21] = experiment: Cytotoxicity against p53-deficient human HCT116 cells assessed as cell viability after 24 hrs by MTT assay; assay type: functional, cell-based; conditions: HCT-116, 24 h; in short: as §1
HCT-116 [22] = experiment: Inhibition of proto-oncogene protein Wnt/beta-catenin in human HCT116 cells expressing p53 assessed as downregulation of TCF/LEF promoter transcriptional activity at 5 to 10 uM after 24 hrs by TOPFlash/FOPFlash luciferase reporter gene assay; assay type: cell-based; in short: as §2
HCT-116 [23] = experiment: Inhibition of proto-oncogene protein Wnt/beta-catenin in p53-deficient human HCT116 cells assessed as downregulation of TCF/LEF promoter transcriptional activity at 5 to 10 uM after 24 hrs by TOPFlash/FOPFlash luciferase reporter gene assay; assay type: cell-based; in short: as §2
HCT-116 [24] = experiment: Inhibition of proto-oncogene protein Wnt in human HCT116 cells expressing p53 assessed as downregulation of beta-catenin protein expression at 10 uM after 24 hrs by Western blot analysis relative to control; assay type: cell-based; in short: as §3
HCT-116 [25] = experiment: Inhibition of proto-oncogene protein Wnt in p53-deficient human HCT116 cells assessed as downregulation of beta-catenin protein expression at 10 uM after 24 hrs by Western blot analysis relative to control; assay type: cell-based; in short: as §3
SW-620 [26] = experiment: Upregulation of HBP1 protein expression in human SW620 cells at 6 uM after 24 hrs by Western blot analysis relative to control; assay type: functional; in short: as §3
HCT-116 [27] = experiment: Upregulation of HBP1 protein expression in human HCT116 cells expressing p53 at 10 uM after 24 hrs by Western blot analysis; assay type: functional, cell-based; in short: as §3
HCT-116 [28] = experiment: Upregulation of HBP1 protein expression in p53-deficient human HCT116 cells at 10 uM after 24 hrs by Western blot analysis; assay type: functional, cell-based; in short: as §3

Compound: CC1=CC(=O)c2c(O)cccc2C1=O [PLUMBAGIN]
- Activity (SW480 [1]): Dose-dependent effect
- IC50 (SW480 [1]; SW480, 24 h): 12 µM
- Activity (SW480 [2]): Dose-dependent effect
- IC50 (SW480 [2]; SW480, 48 h): 7.3 µM
- Activity (SW-620 [3]): Dose-dependent effect
- IC50 (SW-620 [3]; SW-620, 24 h): 7.7 µM
- Activity (SW-620 [4]): Dose-dependent effect
- IC50 (SW-620 [4]; SW-620, 48 h): 7.4 µM
- inhibition (SW-620 [5]): Dose-dependent effect
- inhibition (SW-620 [6]): inactive
- inhibition (SW480 [7]): Dose-dependent effect
- inhibition (SW480 [8]): inactive
- inhibition (SW-620 [9]): Active
- inhibition (SW-620 [10]): Active
- inhibition (SW-620 [11]): Active
- inhibition (SW-620 [12]): Active
- inhibition (SW480 [13]): Active
- inhibition (SW480 [14]): Active
- inhibition (SW480 [15]): Active
- inhibition (SW480 [16]): Active
- inhibition (SW-620 [17]): 50%
- inhibition (SW-620 [18]): 50%
- inhibition (SW-620 [19]): 50%
- IC50 (HCT-116 [20]): 20 µM
- IC50 (HCT-116 [21]): 20 µM
- inhibition (HCT-116 [22]): Active
- inhibition (HCT-116 [23]): Active
- inhibition (HCT-116 [24]): 33%
- inhibition (HCT-116 [25]): 20%
- fold change (FC) (SW-620 [26]): 1.68
- Activity (HCT-116 [27]): Active
- Activity (HCT-116 [28]): Active

— ChEMBL document CHEMBL3297651, “Plumbagin downregulates Wnt signaling independent of p53 in human colorectal cancer cells” (J Nat Prod, 2014)
